Source: ChEMBL document CHEMBL3526002, “Tissue distribution and identification of radioactivity components at elimination phase after oral administration of [¹⁴C]CS-1036, an α-amylase inhibitor, to rats” (Drug Metab Dispos, 2013)

Tests used:
Parameters in all cases: dose 5 mg/kg, dosed compound name [14C]CS-1036, route oral
Conditions in all cases: in vivo
Aorta = experiment: Drug uptake in albino F344/DuCrlCrlj rat aorta at 5 mg/kg, po after 168 hrs by liquid scintillation counting; format: ADME, organism-based
Zone of skin [1] = experiment: Drug uptake in albino F344/DuCrlCrlj rat skin assessed as ng equivalent of CS-1036 at 5 mg/kg, po after 4 hrs by liquid scintillation counting; format: ADME, organism-based
Thymus = experiment: Drug uptake in albino F344/DuCrlCrlj rat thymus assessed as ng equivalent of CS-1036 at 5 mg/kg, po after 1 hr by liquid scintillation counting; format: ADME, organism-based
[2] = Drug uptake in albino F344/DuCrlCrlj rat skeletal muscle assessed as ng equivalent of CS-1036 at 5 mg/kg, po after 8 hrs by liquid scintillation counting; format: ADME, organism-based, Muscle tissue
Spleen [3] = experiment: Drug uptake in albino F344/DuCrlCrlj rat spleen at 5 mg/kg, po after 4 hrs by liquid scintillation counting; format: ADME, organism-based
[4] = Drug uptake in albino F344/DuCrlCrlj rat fat at 5 mg/kg, po after 72 hrs by liquid scintillation counting; format: ADME, organism-based, Adipose tissue
Summary of the method: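 Male F344/DuCrlCrlj rats (bought at 7 weeks, acclimatized 5–6 days; 159–167 g; n = 3 per time point) received a single oral dose of [14C]CS-1036 at 5 mg/kg. White adipose tissue was collected after abdominal aortic bleeding at 1, 4, 8, 24, 72, 168 or 336 h. Samples were counted by LSC with external-standard efficiency correction. Results were converted to ng equivalents per g from specific activity and sample weight.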

Plasma [5] = experiment: Drug uptake in albino F344/DuCrlCrlj rat plasma at 5 mg/kg, po after 72 hrs by liquid scintillation counting; format: ADME, organism-based
Spleen [6] = experiment: Drug uptake in albino F344/DuCrlCrlj rat spleen at 5 mg/kg, po after 168 hrs by liquid scintillation counting; format: ADME, organism-based
Cerebellum [7] = experiment: Drug uptake in albino F344/DuCrlCrlj rat cerebellum at 5 mg/kg, po after 72 hrs by liquid scintillation counting; format: ADME, organism-based
Pancreas [8] = experiment: Drug uptake in albino F344/DuCrlCrlj rat pancreas assessed as ng equivalent of CS-1036 at 5 mg/kg, po after 336 hrs by liquid scintillation counting; format: ADME, organism-based
Cerebrum [9] = experiment: Drug uptake in albino F344/DuCrlCrlj rat cerebrum assessed as ng equivalent of CS-1036 at 5 mg/kg, po after 336 hrs by liquid scintillation counting; format: ADME, organism-based
Summary of the method: (§1)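 Single oral [14C]CS-1036 at 5 mg/kg was given to male rats (159–167 g; n = 3). Cerebrum was collected after aortic bleeding at 1, 4, 8, 24, 72, 168 or 336 h, weighed, and homogenized in 2 volumes of saline. A 0.5 ml aliquot was solubilized in Soluene-350 and counted by LSC with external-standard correction. Results are in ng equivalent/g tissue from specific activity and sample weight.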

[10] = Drug uptake in albino F344/DuCrlCrlj rat eyeball assessed as ng equivalent of CS-1036 at 5 mg/kg, po after 4 hrs by liquid scintillation counting; format: ADME, organism-based
Large intestine [11] = experiment: Drug uptake in albino F344/DuCrlCrlj rat large intestine assessed as ng equivalent of CS-1036 at 5 mg/kg, po after 336 hrs by liquid scintillation counting; format: ADME, organism-based
[12] = Drug uptake in albino F344/DuCrlCrlj rat epididymis at 5 mg/kg, po after 24 hrs by liquid scintillation counting; format: ADME, organism-based
Pancreas [13] = experiment: Drug uptake in albino F344/DuCrlCrlj rat pancreas assessed as ng equivalent of CS-1036 at 5 mg/kg, po after 24 hrs by liquid scintillation counting; format: ADME, organism-based
[14] = Drug uptake in albino F344/DuCrlCrlj rat mandibular gland assessed as ng equivalent of CS-1036 at 5 mg/kg, po after 4 hrs by liquid scintillation counting; format: ADME, organism-based
Stomach = experiment: Drug uptake in albino F344/DuCrlCrlj rat stomach assessed as ng equivalent of CS-1036 at 5 mg/kg, po after 336 hrs by liquid scintillation counting; format: ADME, organism-based
Blood [15] = experiment: Drug uptake in albino F344/DuCrlCrlj rat blood at 5 mg/kg, po after 24 hrs by liquid scintillation counting; format: ADME, organism-based
Summary of the method: (§2)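 Male F344/DuCrlCrlj rats (159–167 g; n = 3 per time point) received a single oral dose of [14C]CS-1036 at 5 mg/kg. Blood was taken from the abdominal aorta at 1, 4, 8, 24, 72, 168 and 336 h. Radioactivity was counted by LSC with external-standard efficiency correction. Results were converted to ng equivalent of CS-1036/ml using specific activity and sample volume, and reported as mean + S.D.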

Plasma [16] = experiment: Drug uptake in albino F344/DuCrlCrlj rat plasma at 5 mg/kg, po after 1 hr by liquid scintillation counting; format: ADME, organism-based
Cerebellum [17] = experiment: Drug uptake in albino F344/DuCrlCrlj rat cerebellum assessed as ng equivalent of CS-1036 at 5 mg/kg, po after 1 hr by liquid scintillation counting; format: ADME, organism-based
[18] = Drug uptake in albino F344/DuCrlCrlj rat skeletal muscle at 5 mg/kg, po after 24 hrs by liquid scintillation counting; format: ADME, organism-based, Muscle tissue
Heart [19] = experiment: Drug uptake in albino F344/DuCrlCrlj rat heart assessed as ng equivalent of CS-1036 at 5 mg/kg, po after 336 hrs by liquid scintillation counting; format: ADME, organism-based
Heart [20] = experiment: Drug uptake in albino F344/DuCrlCrlj rat heart at 5 mg/kg, po after 168 hrs by liquid scintillation counting; format: ADME, organism-based
[21] = Drug uptake in albino F344/DuCrlCrlj rat testis assessed as ng equivalent of CS-1036 at 5 mg/kg, po after 168 hrs by liquid scintillation counting; format: ADME, organism-based
[22] = Drug uptake in albino F344/DuCrlCrlj rat bone marrow assessed as ng equivalent of CS-1036 at 5 mg/kg, po after 168 hrs by liquid scintillation counting; format: ADME, organism-based
Large intestine [23] = experiment: Drug uptake in albino F344/DuCrlCrlj rat large intestine at 5 mg/kg, po after 1 hr by liquid scintillation counting; format: ADME, organism-based
Large intestine [24] = experiment: Drug uptake in albino F344/DuCrlCrlj rat large intestine at 5 mg/kg, po after 24 hrs by liquid scintillation counting; format: ADME, organism-based
Adrenal gland = experiment: Drug uptake in albino F344/DuCrlCrlj rat adrenal gland at 5 mg/kg, po after 72 hrs by liquid scintillation counting; format: ADME, organism-based
Heart [25] = experiment: Drug uptake in albino F344/DuCrlCrlj rat heart assessed as ng equivalent of CS-1036 at 5 mg/kg, po after 24 hrs by liquid scintillation counting; format: ADME, organism-based
[26] = Drug uptake in albino F344/DuCrlCrlj rat brown fat at 5 mg/kg, po after 4 hrs by liquid scintillation counting; format: ADME, organism-based, Brown adipose tissue
Zone of skin [27] = experiment: Drug uptake in albino F344/DuCrlCrlj rat skin at 5 mg/kg, po after 8 hrs by liquid scintillation counting; format: ADME, organism-based
Blood [28] = experiment: Drug uptake in albino F344/DuCrlCrlj rat blood assessed as ng equivalent of CS-1036 at 5 mg/kg, po after 1 hr by liquid scintillation counting; format: ADME, organism-based; summary of the method: as §2
Cerebrum [29] = experiment: Drug uptake in albino F344/DuCrlCrlj rat cerebrum at 5 mg/kg, po after 8 hrs by liquid scintillation counting; format: ADME, organism-based; summary of the method: as §1

For C[C@H]1O[C@@H](O[C@H]2[C@H](O)[C@@H](O)[C@@H](O[14C@H]3[14C@H](O)[14CH2]N[14C@@H]3[14CH2]O)O[C@@H]2CO)[C@H](O)[C@@H](O)[C@@H]1O, the Radiolabel recovery (Aorta) was 18.1 ngequiv/g, the Radiolabel recovery (Zone of skin [1]) was 9.6 ngequiv/g and the Radiolabel recovery (Thymus) was 2.1 ngequiv/g. It also gave a Radiolabel recovery [2] of 11.2 ngequiv/g, a Radiolabel recovery (Spleen [3]) of 35.1 ngequiv/g and a Radiolabel recovery [4] of 194 ngequiv/g. It also gave a Radiolabel recovery (Plasma [5]) of 14.5 ngequiv/ml, a Radiolabel recovery (Spleen [6]) of 18.3 ngequiv/g and a Radiolabel recovery (Cerebellum [7]) of 9.8 ngequiv/g. It also gave a Radiolabel recovery (Pancreas [8]) of 11.2 ngequiv/g, a Radiolabel recovery (Cerebrum [9]) of 2.36 ngequiv/g and a Radiolabel recovery [10] of 4.8 ngequiv/g. It also gave a Radiolabel recovery (Large intestine [11]) of 6.02 ngequiv/g, a Radiolabel recovery [12] of 40.8 ngequiv/g and a Radiolabel recovery (Pancreas [13]) of 25 ngequiv/g. For the same molecule, the Radiolabel recovery [14] was 9.2 ngequiv/g, the Radiolabel recovery (Stomach) was 5.1 ngequiv/g and the Radiolabel recovery (Blood [15]) was 35.7 ngequiv/ml. For the same molecule, the Radiolabel recovery (Plasma [16]) was 90.6 ngequiv/ml, the Radiolabel recovery (Cerebellum [17]) was 0.79 ngequiv/g and the Radiolabel recovery [18] was 34.4 ngequiv/g. For the same molecule, the Radiolabel recovery (Heart [19]) was 3.63 ngequiv/g, the Radiolabel recovery (Heart [20]) was 13.8 ngequiv/g and the Radiolabel recovery [21] was 3.81 ngequiv/g. For the same molecule, the Radiolabel recovery [22] was 23 ngequiv/g, the Radiolabel recovery (Large intestine [23]) was 1070 ngequiv/g and the Radiolabel recovery (Large intestine [24]) was 299 ngequiv/g. It also gave a Radiolabel recovery (Adrenal gland) of 99.7 ngequiv/g, a Radiolabel recovery (Heart [25]) of 4.4 ngequiv/g and a Radiolabel recovery [26] of 25.8 ngequiv/g. For the same molecule, the Radiolabel recovery (Zone of skin [27]) was 60.3 ngequiv/g, the Radiolabel recovery (Blood [28]) was 9.5 ngequiv/ml and the Radiolabel recovery (Cerebrum [29]) was 9.08 ngequiv/g.
